The source made the active and inactive calls. The calls are words filed in the database; no cut-off is given here.
Experiments:
[1] = Metabolic stability in human liver microsomes assessed as half life; assay type: ADME, Microsome
[2] = Metabolic stability in rat liver microsomes assessed as half life; assay type: ADME, Microsome
[3] = molecular target: T1, Transient receptor potential cation channel subfamily V member 1 (Homo sapiens, UniProt Q8NER1); assay: Antagonist activity at human TRPV1 receptor assessed as inhibition of capsaicin-induced calcium flux at 1 uM by FLIPR; assay type: functional
[4] = molecular target: T1, Transient receptor potential cation channel subfamily V member 1; assay: Antagonist activity at human TRPV1 receptor assessed as inhibition of capsaicin-induced calcium flux by FLIPR; assay type: functional
Procedure, shortened: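 Capsaicin-evoked Ca2+ flux in cells expressing TRPV1, read on a FLIPR with a Ca2+-sensitive fluorescent dye. Antagonism was taken as inhibition of the capsaicin response.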

[5] = molecular target: T1, Transient receptor potential cation channel subfamily V member 1; assay: Displacement of [3H]RTX from human TRPV1 receptor expressed in HEK293 cell membrane; assay type: cell membranes
[6] = tested on: Caco-2; assay: Ratio of permeability from basolateral to apical over apical to basolateral side of human Caco-2 cells
[7] = Apparent permeability from apical to basolateral side of human Caco-2 cells; assay type: ADME, cell-based
[8] = molecular target: Cytochrome P450 3A4 (Homo sapiens, UniProt P08684); assay: Inhibition of recombinant CYP3A4; assay type: ADME
[9] = molecular target: Cytochrome P450 2D6 (Homo sapiens, UniProt P10635); assay: Inhibition of recombinant CYP2D6; assay type: ADME
Sequence of Cytochrome P450 2D6 (P10635 whole entry): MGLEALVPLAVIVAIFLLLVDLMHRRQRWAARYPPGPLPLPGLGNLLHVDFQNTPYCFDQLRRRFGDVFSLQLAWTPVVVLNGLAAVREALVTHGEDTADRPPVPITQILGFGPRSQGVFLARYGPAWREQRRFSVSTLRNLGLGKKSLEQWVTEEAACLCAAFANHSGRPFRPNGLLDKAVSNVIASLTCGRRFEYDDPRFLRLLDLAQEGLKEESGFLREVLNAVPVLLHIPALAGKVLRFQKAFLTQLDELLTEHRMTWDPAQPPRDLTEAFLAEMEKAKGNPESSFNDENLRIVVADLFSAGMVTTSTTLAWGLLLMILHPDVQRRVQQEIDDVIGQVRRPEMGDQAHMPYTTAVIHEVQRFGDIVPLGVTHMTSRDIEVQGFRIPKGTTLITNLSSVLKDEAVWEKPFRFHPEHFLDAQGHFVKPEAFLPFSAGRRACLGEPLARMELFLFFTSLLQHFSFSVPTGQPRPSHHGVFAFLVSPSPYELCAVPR

T1 sequence (Q8NER1 whole entry): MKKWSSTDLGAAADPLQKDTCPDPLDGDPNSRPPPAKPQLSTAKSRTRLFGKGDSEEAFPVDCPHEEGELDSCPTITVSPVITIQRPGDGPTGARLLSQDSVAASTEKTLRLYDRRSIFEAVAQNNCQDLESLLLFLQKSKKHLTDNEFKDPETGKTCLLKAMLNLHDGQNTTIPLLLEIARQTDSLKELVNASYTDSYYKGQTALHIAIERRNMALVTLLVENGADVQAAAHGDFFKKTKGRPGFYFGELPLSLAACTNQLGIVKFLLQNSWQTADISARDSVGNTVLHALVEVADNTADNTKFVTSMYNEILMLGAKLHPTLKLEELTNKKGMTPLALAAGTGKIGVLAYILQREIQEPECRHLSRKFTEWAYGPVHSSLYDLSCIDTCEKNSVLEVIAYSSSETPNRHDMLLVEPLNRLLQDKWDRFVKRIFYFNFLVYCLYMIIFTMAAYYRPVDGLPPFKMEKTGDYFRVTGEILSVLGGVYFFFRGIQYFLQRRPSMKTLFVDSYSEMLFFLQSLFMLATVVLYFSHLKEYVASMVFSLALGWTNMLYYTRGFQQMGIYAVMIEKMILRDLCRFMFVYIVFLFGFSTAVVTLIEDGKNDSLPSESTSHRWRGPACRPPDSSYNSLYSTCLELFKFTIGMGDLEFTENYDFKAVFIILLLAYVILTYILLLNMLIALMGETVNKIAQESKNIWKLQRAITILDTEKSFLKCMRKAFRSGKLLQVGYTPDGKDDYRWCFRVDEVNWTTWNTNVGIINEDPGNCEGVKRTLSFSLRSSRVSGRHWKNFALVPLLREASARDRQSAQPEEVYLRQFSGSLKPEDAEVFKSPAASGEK
Sequence of Cytochrome P450 3A4 (P08684 whole entry): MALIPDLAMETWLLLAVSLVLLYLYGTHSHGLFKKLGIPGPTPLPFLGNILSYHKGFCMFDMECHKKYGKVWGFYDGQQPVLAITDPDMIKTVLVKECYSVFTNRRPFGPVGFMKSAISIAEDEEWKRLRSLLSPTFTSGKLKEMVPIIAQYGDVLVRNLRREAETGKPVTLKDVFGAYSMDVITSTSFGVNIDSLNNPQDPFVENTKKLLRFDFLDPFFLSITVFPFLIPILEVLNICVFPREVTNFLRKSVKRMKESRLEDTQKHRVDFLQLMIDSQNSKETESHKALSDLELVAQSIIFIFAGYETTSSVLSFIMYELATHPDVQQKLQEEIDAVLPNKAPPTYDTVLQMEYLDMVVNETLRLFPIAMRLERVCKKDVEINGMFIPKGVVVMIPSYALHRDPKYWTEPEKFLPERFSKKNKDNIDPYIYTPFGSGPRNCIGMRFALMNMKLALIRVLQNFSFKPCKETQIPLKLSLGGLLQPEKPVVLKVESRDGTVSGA

Row | Compound | half-life [1] | half-life [2] | Ki [5] | other results
1 | O=C1COc2ccc(NC(=O)C3CCN(c4ccc(F)c(F)c4)CC3)cc2N1 | 44.3 min | 15.5 min | – | –
2 | O=C1COc2cc(NC(=O)C3CCN(c4cc(F)c(F)c(F)c4)CC3)ccc2N1 | – | – | – | inhibition [3]: 55%
3 | O=C1COc2c(cccc2NC(=O)C2CCN(c3cc(F)c(F)c(F)c3)CC2)N1 | – | – | – | Activity [4]: inactive
4 | O=C1COc2ccc(NC(=O)C3CCN(c4cccc(Cl)c4)CC3)cc2N1 | 27.7 min | 4.4 min | 0.097 µM | –
5 | O=C(Nc1ccc2c(c1)NC(=O)C(C(=O)O)O2)C1CCN(c2cc(F)c(F)c(F)c2)CC1 (stereo not drawn) | – | – | – | Activity [4]: inactive
6 | CN1C(=O)COc2ccc(NC(=O)C3CCN(c4cc(F)c(F)c(F)c4)CC3)cc21 | – | – | – | Activity [4]: inactive
7 | O=C1COc2ccc(NC(=O)C3CCN(c4ccccc4C(F)(F)F)CC3)cc2N1 | – | – | 0.068 µM | –
8 | O=C(O)CC1Oc2ccc(NC(=O)C3CCN(c4cc(F)c(F)c(F)c4)CC3)cc2NC1=O (stereo not drawn) | – | – | – | inhibition [3]: 5%
9 | CC(C)(C)c1ccc(N2CCC(C(=O)Nc3ccc4c(c3)NC(=O)CO4)CC2)cc1 | – | – | 0.142 µM | –
10 | CC(C)c1ccccc1N1CCC(C(=O)Nc2ccc3c(c2)NC(=O)CO3)CC1 | 11.4 min | 9 min | – | –
11 | CCOC(=O)C1Oc2ccc(NC(=O)C3CCN(c4cc(F)c(F)c(F)c4)CC3)cc2NC1=O (stereo not drawn) | – | – | – | Activity [4]: inactive
12 | CC(=O)N1CCc2cc(NC(=O)C3CCN(c4cccc(C(F)(F)F)c4)CC3)ccc21 | – | – | – | IC50 [4]: > 9 µM
13 | O=C1COc2cccc(NC(=O)C3CCN(c4cc(F)c(F)c(F)c4)CC3)c2N1 | – | – | – | inhibition [3]: 9%
14 | O=C(Nc1ccc2c(c1)NC(=O)C(CCO)O2)C1CCN(c2cc(F)c(F)c(F)c2)CC1 (stereo not drawn) | 55 min | 79 min | – | IC50 [4]: 0.005 µM; Ratio [6]: 10.6; Papp A→B [7]: 1.5 ×10⁻⁶ cm/s; IC50 [8]: 3.7 µM; IC50 [9]: > 10 µM
15 | Cc1c(Cl)cccc1N1CCC(C(=O)Nc2ccc3c(c2)NC(=O)CO3)CC1 | – | – | 0.1 µM | –
16 | O=C1COc2ccc(NC(=O)C3CCN(c4cc(F)c(F)c(F)c4)CC3)cc2N1 | 58.9 min | 63.8 min | 0.049 µM | IC50 [4]: 0.059 µM
17 | COC(=O)CC1Oc2ccc(NC(=O)C3CCN(c4cc(F)c(F)c(F)c4)CC3)cc2NC1=O (stereo not drawn) | – | – | – | IC50 [4]: 0.89 µM
18 | Cc1cccc(N2CCC(C(=O)Nc3ccc4c(c3)NC(=O)CO4)CC2)c1C | > 60 min | 6.5 min | 0.028 µM | –
19 | O=C1COc2ccc(NC(=O)C3CCN(c4cccc(C(F)(F)F)c4)CC3)cc2N1 | 17.3 min | 2.8 min | – | IC50 [4]: 0.18 µM
20 | O=C(Nc1ccc2cc[nH]c2c1)C1CCN(c2cccc(C(F)(F)F)c2)CC1 | – | – | – | IC50 [4]: > 9 µM
21 | O=C1COc2ccc(NC(=O)C3CCN(c4cc(F)cc(F)c4)CC3)cc2N1 | 81.7 min | 19.4 min | – | –
22 | CC1(C(=O)O)Oc2ccc(NC(=O)C3CCN(c4cc(F)c(F)c(F)c4)CC3)cc2NC1=O (stereo not drawn) | – | – | – | Activity [4]: inactive
23 | O=C1COc2ccc(NC(=O)C3CCN(c4cccc(F)c4Br)CC3)cc2N1 | 15.6 min | 7.2 min | 0.081 µM | –

— ChEMBL document CHEMBL1156561, “Discovery of piperidine carboxamide TRPV1 antagonists” (Bioorg Med Chem Lett, 2008)
